PKA-R1A act = activators of PKA-R1A holoenzyme, primary screen, biochemical, fluorescence polarization, Cy5-IP20, bovine R1A, mouse PKAc. cAMP-dependent protein kinase type I-alpha regulatory subunit (Bos taurus) + …. PKA-R1A dissociation; scaled: DMSO 0%, 113 µM cGMP 100%. activation, % at 11.4 µM. hit rate 0.083% among 340,000. AID 504707, 2011;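 active means percent activation above the mean of all tested compounds plus 3 SD, cut at about 19% in these data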;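 further: higher means more PKAc released from R1A so a rise in polarization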
Cardio protect = cardioprotection against H2O2-induced cell death, primary screen, uHTS, H9c2 cells, ATPLite luminescence; H9c2 cardiomyocytes, H2O2 injury protection, 2 h; protection from H2O2 cell death, % at 20 µM; hit rate 0.63% among 360,000; AID 588492, 2011;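 active means compounds giving at least 50% protection of heart cells from peroxide-induced death in the single-dose screen, raw or plate-pattern-corrected value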
TbMetRS inhib = T. brucei MetRS inhibitors, primary screen, biochemical, luminescence; hit rate 0.4% among 360,000; inhibition, % at 11.9 µM; methionyl-tRNA synthetase (Trypanosoma brucei brucei); purified T. brucei MetRS, ATP depletion, Kinase-Glo luminescence;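 active means inhibition above a per-plate cutoff of the control wells' mean inhibition plus 3 SD, cut at about 5.5% in these data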
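System: purified T. brucei MetRS enzyme / Detection: Kinase-Glo luciferase luminescence reporting remaining unconsumed ATP / Medium: HEPES buffer with MgCl2, KCl, DTT, spermine, BSA, pyrophosphatase / Replication: singlicate, one well per compound / Evaluation: percent inhibition relative to median high and low control wells / Schedule: 2 h aminoacylation at 25 °C after 15 min preincubation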
PKA-R2B act = activators of PKA-R2B holoenzyme, primary screen, biochemical, fluorescence polarization, Cy5-IP20, human; activation, % at 11.4 µM; AID 504700, 2011; cAMP-dependent protein kinase catalytic subunit beta (Homo sapiens) + cAMP-dependent …; hit rate 0.079% among 340,000; PKA-R2B holoenzyme dissociation; R2B truncated from residue 108, S112A mutant; 0% DMSO only, 100% 113 µM cGMP;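 active means activation above a cutoff set at the mean over all compounds plus 3 SD, cut at about 18% in these data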;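 further: higher means more holoenzyme dissociation and a rise in polarization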
Target sequence (P31323 whole entry, looked up, other chains not shown, the tested form may be a part): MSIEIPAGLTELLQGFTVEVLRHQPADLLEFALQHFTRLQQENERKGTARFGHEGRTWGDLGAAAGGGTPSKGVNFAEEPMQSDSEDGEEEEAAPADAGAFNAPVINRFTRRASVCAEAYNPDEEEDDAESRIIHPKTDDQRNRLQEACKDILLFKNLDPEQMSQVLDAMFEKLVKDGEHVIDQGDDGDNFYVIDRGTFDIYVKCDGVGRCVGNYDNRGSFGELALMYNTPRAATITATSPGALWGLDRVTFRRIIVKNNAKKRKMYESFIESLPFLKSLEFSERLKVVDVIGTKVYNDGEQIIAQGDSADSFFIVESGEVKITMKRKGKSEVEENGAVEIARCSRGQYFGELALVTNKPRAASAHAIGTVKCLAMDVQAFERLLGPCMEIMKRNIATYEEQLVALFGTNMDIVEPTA
Rin1-Abl PPI inh = inhibitors of Rin1-Abl protein binding, primary screen, biochemical, TR-FRET; inhibition, % at 7.35 µM; hit rate 0.4% among 360,000; AID 588664, 2011; in the data active means inhibition above about 5%, passing the limit was not always enough
A number is an active result; 0 = inactive; - = not tested or not shown. Compounds with a hit are over-represented: about 1.5% of the library has one in this group of screens.

SMILES | PKA-R1A act | Cardio protect | TbMetRS inhib | PKA-R2B act | Rin1-Abl PPI inh
COc1ccc(C(=O)NC(C)CCc2ccccc2)cc1[N+](=O)[O-] (stereo unspecified) | 0 | 0 | 0 | 0 | 0
O=C(Nc1cccc(N=Cc2cc(Cl)cc(Br)c2O)c1)c1ccco1 | 0 | 50 | 0 | 0 | 0
CCOC(=O)N1CCN(C(=O)CSCc2ccc(C)cc2)CC1 | 0 | 0 | 0 | 0 | 6.1
O=C(Nc1ccc(N2CCOCC2)cc1)c1csc([C@@H]2C[C@H](O)[C@@H](CO)O2)n1 | - | 0 | 0 | - | 0
COc1cc2sc(-c3ccc(S(C)(=O)=O)cc3)c(C#CCO)c2cc1OC | 0 | 53.3 | 0 | 0 | 0
O=C(NCCN1CCCC1)C1CCC(=O)N(CCCN2CCOCC2)C1 (stereo unspecified) | 0 | 0 | 0 | 0 | 0
N#C/C(C(=O)NCCc1ccccc1)=C1/N=C(NC(=O)c2cccs2)c2ccccc21 | 0 | 0 | 0 | 0 | 0
COc1cccc2c(SCC(=O)N/N=C/c3ccc(O)c(O)c3)cc(C)nc12 | - | 67 | 0 | - | 0
CCCn1c(=O)c(C(=O)Nc2ccccc2)c(O)c2ccccc21 | 0 | 57.3 | 0 | 0 | 0
COc1ccc(CN2CC(=O)N(c3ccc(C)c(C)c3)C2=S)cc1OC | 0 | 0 | 0 | 0 | 0
CC(C)Oc1ccc(CNS(=O)(=O)c2csc(C(N)=O)c2)cc1 | 0 | 0 | 0 | 0 | 0
Cc1ccc(C(NC(=O)C(C)C)c2cc([N+](=O)[O-])c3cccnc3c2O)cc1 (stereo unspecified) | 0 | 51 | 0 | 0 | 0
NS(=O)(=O)c1ccc(CCNc2ccn3nc(-c4ccc(OCCN5CCOCC5)cc4)cc3n2)cc1 | - | 66.1 | 0 | - | 0
Cc1ccc(S(=O)(=O)N2CCN(Cc3ccccc3)CC2)s1 | 0 | 0 | 0 | 0 | 0
O=C(O)Cn1nnc(-c2ccc(OCc3ccccc3)cc2)n1 | 0 | 0 | 0 | 0 | 0
CC1(Oc2ccc3ccccc3c2)CCN(Cc2ccc(OC(F)(F)F)cc2)C1 (stereo unspecified) | - | 0 | 0 | - | 0
COc1cc(-c2cc3nc(NCCc4ccc(S(N)(=O)=O)cc4)ccn3n2)cc(OC)c1OC | - | 85.8 | 0 | - | 0
NS(=O)(=O)c1ccc(CCNc2ccn3nc(-c4ccccc4)cc3n2)cc1 | - | 0 | 0 | - | 0
O=C1C=C(O)c2c(O)cc(O)c(O)c2C1=O | 0 | 0 | 0 | 0 | 57.6
Oc1ccc(-c2nc(-c3ccc(O)c(O)c3)cs2)cc1 | 0 | 53.0 | 0 | 0 | 0
CCN(CC)CCSc1nc(O)c(C(C)C)c(=O)[nH]1 | 0 | 0 | 0 | 0 | 0
CCNCc1ccc(OCc2ccccc2F)c(OC)c1 | 0 | 0 | 0 | 0 | 0
O=C(COC(=O)c1cccc2c1C(=O)c1ccccc1C2=O)NC1CCCCC1 | 0 | 58.3 | 0 | 0 | 0
Cc1cccc(NC(=O)C(CC(C)C)NC(=O)C2CCC(C)CC2)n1 (stereo unspecified) | 0 | 0 | 0 | 0 | 0
CCC(=O)NC(c1cccs1)c1cc([N+](=O)[O-])c2cccnc2c1OC (stereo unspecified) | - | 0 | 0 | - | 0
SMILES | PKA-R1A act | Cardio protect | TbMetRS inhib | PKA-R2B act | Rin1-Abl PPI inh
O=C(Nc1nc(-c2ccccn2)cs1)c1cccc(S(=O)(=O)N2CCOCC2)c1 | 0 | 75.6 | 0 | 0 | 0
Cc1cccc(COCC(Cc2ccccc2)N2CCN(C(=O)c3ccc(Cl)c(Cl)c3)CCC2=O)c1 (stereo unspecified) | 0 | 0 | 0 | 0 | 0
CCOc1ccccc1CN1CCC(n2nccc2NC(=O)C2CCCC2)CC1 | 0 | 0 | 0 | 0 | 0
CC(=O)c1ccc(-c2cnc3c(NC=O)cc(-c4ccc(C(=O)NC5CC5)cc4)cn23)cc1 | - | 95.4 | 0 | - | 0
Cc1ccccc1C(=O)Nc1ccc2c(C#N)c3nc4ccccc4nc3n2c1 | 0 | 64.7 | 0 | 0 | 0
CC(=O)Nc1ccc(Nc2nc(-c3sc(NC(C)=O)nc3C)cs2)cc1 | 0 | 57 | 0 | 0 | 0
CCCCOc1ccc(C(=O)N/C(=C\c2ccc(OC)cc2)C(=O)OCc2ccco2)cc1 | 0 | 57.3 | 0 | 0 | 0
O=CNc1cc(-c2ccc(C(=O)NC3CC3)cc2)cn2c(-c3ccc(F)c(Cl)c3)cnc12 | - | 59.9 | 0 | - | 0
O=C(NC12CC3CC(CC(C3)C1)C2)C1CCCN1C(=O)Nc1ccccc1 (stereo unspecified) | 0 | 0 | 0 | 0 | 0
O=C(N/N=C/c1ccccn1)c1cccc([N+](=O)[O-])c1 | 0 | 60.6 | 0 | 0 | 0
CN(C)c1ccc2nc3ccc(=O)cc-3sc2c1 | 0 | 0 | 0 | 0 | 14.0
O=C(COC(=O)c1ccc([N+](=O)[O-])s1)Nc1ccc(Cl)cn1 | 0 | 55 | 0 | 0 | 0
CC(C)(C)OC[C@H](NC(=O)c1[nH]cnc1C(=O)Nc1ccccc1F)C(=O)OC(C)(C)C | 0 | 0 | 0 | 0 | 0
COc1ccc(C(=O)N/N=C(\c2ccccc2)c2ccccn2)cc1 | 0 | 60.3 | 0 | 0 | 0
CCC(ONc1ccccc1C(F)(F)F)(C(=O)NN(C)C)c1ccccc1 (stereo unspecified) | 0 | 52.7 | 0 | 0 | 0
CN(CC(=O)Nc1ccc(F)cc1)C(=O)Cn1cnc2ccc([N+](=O)[O-])cc2c1=O | 0 | 0 | 0 | 0 | 0
COCCCNC(=O)/C(C#N)=C1\N=C(NC(=O)c2cccs2)c2ccccc21 | 0 | 57.9 | 0 | 0 | 0
COc1ccc(NC(=O)C(OC(=O)c2ccc([N+](=O)[O-])o2)c2ccccc2)cc1Cl (stereo unspecified) | 0 | 52.4 | 0 | 0 | 0
O=c1[nH]nc(Cc2ccc([N+](=O)[O-])cc2)c2ccccc12 | 0 | 64 | 0 | 0 | 0
CCOC(=O)c1cc2c(=O)n3ccccc3nc2n(Cc2ccco2)c1=NC(=O)c1cccnc1 | 0 | 84.7 | 0 | 0 | 0
COc1ccc(-c2csc(NC(=O)c3cccc(N4C(=O)CCC4=O)c3)n2)cc1OC | 0 | 84.8 | 0 | 0 | 0
COc1ccc(CNC(=O)COC(=O)CN2C(=O)NC3(CCCC3)C2=O)cc1 | 0 | 0 | 0 | 0 | 0
Cc1cccc(C(C)C)c1NC(=O)C(C)OC(=O)Cc1n[nH]c(=O)c2ccccc12 (stereo unspecified) | 0 | 70.9 | 0 | 0 | 0
O=C(NNS(=O)(=O)c1ccc(F)cc1)C1CCN(Cc2cccc(F)c2)CC1 | 0 | 0 | 0 | 0 | 0
Cn1cc(S(=O)(=O)Nc2ccc(F)c(Cl)c2)c(=O)n(C)c1=O | 0 | 0 | 0 | 0 | 0
Cc1ccc2nc(-c3ccccc3)cc(C(=O)NNC(=O)c3csc(N4CCOCC4)n3)c2c1 | 0 | 58.0 | 0 | 0 | 0
COc1ccc(Cc2n[nH]c(=O)c3ccccc23)cc1OC | 0 | 62 | 0 | 0 | 0
